The record followed here is ChEMBL document CHEMBL3758101, “Synthesis and biological evaluation of fluorinated 1,5-diarylpyrrole-3-alkoxyethyl ether derivatives as selective COX-2 inhibitors endowed with anti-inflammatory activity” (Eur J Med Chem, 2016).

In series [1] the test system is HaCaT. In words: Cytotoxicity against human HaCaT cells at 1 to 50 uM after 24 hrs by LDH release assay. The series is classed as cell-based. In short, it runs like this: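 HaCaT cells were grown in high-glucose DMEM with 10% FBS to 80% confluency. They were exposed 24 h to compound at 1–50 µM (final DMSO ≤0.1%). LDH release was expressed as a percentage of Triton X-100 lysis (100%); mean of three experiments.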
On the technique in general: LDH in the medium is a marker of cell lysis.

For series [2], the system named is HaCaT. The series is described as follows: Antiproliferative activity against human HaCaT cells after 24 hrs by BrdU incorporation assay. It is filed as functional, cell-based. The method in brief: (§1)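 HaCaT human keratinocytes were grown in high-glucose DMEM with 10% FBS and 2 mM L-glutamine at 37 °C and 5% CO2 to 80% confluency. Cells were treated 24 h with compound at 1, 10 or 50 µM (final DMSO ≤0.1%). Proliferation was read by BrdU incorporation as % of DMSO control; three experiments.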

Series [3] has as its system HaCaT. The series is described as follows: Antiproliferative activity against human HaCaT cells at 10 uM after 24 hrs by BrdU incorporation assay. It is filed as functional, cell-based. In short, it runs like this:
as §1
Background: Dividing cells build labelled thymidine or BrdU into new DNA.

In series [4] the test system is HaCaT. In words: Antiproliferative activity against human HaCaT cells at 50 uM after 24 hrs by BrdU incorporation assay. It is filed as functional, cell-based. The method in brief: as §1
The subject of series [5] is HaCaT. The series is described as follows: Antiproliferative activity against human HaCaT cells at 1 uM after 24 hrs by BrdU incorporation assay. It is filed as functional, cell-based. The method in brief: as §1
Series [6] deals with T1, Prostaglandin G/H synthase 1 (Mus musculus, UniProt P22437).
T1 sequence (P22437 whole entry): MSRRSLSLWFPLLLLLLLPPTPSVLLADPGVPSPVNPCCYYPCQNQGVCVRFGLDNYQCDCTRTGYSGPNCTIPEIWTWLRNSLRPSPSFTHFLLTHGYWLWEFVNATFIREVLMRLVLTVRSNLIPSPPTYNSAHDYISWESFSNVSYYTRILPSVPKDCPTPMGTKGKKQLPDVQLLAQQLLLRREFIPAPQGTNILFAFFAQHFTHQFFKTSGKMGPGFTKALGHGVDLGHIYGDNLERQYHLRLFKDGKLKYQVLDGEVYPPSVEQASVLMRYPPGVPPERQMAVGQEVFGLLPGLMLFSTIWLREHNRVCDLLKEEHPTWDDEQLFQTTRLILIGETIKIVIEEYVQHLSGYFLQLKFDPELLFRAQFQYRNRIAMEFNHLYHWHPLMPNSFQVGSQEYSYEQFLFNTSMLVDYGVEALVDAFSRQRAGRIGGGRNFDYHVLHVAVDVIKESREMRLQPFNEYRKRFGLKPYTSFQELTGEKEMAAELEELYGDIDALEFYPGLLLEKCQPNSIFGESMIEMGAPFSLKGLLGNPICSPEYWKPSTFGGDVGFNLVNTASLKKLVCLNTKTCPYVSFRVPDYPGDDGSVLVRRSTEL
In words: Inhibition of COX-1 in mouse J774 cells assessed as reduction in PGE2 level using arachidonic acid as substrate preincubated for 15 mins followed by incubation with arachidonic acid for 30 mins by radio immunoassay. The series is classed as cell-based. The method in brief:
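Murine J774 macrophages (2.5 × 10^5 cells/mL) were adhered 2 h at 37 °C and given fresh medium. Cells were pretreated with compound at 100 µM for 15 min, then incubated 30 min at 37 °C with 15 µM arachidonic acid. Supernatant PGE2 was measured by RIA as % inhibition versus control; triplicate wells, three experiments, IC50 from a sigmoidal variable-slope fit.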

Series [7] addresses T2, Prostaglandin G/H synthase 2 (Mus musculus, UniProt Q05769).
T2 sequence (Q05769 whole entry): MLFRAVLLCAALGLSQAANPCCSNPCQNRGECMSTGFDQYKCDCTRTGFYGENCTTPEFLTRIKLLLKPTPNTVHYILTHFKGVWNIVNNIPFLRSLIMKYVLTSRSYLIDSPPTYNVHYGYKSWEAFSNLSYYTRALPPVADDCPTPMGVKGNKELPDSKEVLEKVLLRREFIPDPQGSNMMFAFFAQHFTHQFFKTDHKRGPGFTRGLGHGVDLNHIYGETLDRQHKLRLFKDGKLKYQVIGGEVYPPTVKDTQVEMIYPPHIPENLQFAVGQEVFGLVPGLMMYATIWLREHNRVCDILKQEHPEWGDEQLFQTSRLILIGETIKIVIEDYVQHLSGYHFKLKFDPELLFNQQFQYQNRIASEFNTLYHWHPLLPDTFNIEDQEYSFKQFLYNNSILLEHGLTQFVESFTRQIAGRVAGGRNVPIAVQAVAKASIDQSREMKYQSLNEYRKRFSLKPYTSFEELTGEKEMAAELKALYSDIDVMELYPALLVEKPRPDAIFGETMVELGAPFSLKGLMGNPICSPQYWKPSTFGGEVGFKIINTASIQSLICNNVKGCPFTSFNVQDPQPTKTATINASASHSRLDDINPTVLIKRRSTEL
In words: Inhibition of COX-2 in mouse J774 cells assessed as reduction in LPS-induced PGE2 level incubated for 24 hrs by radio immunoassay. It is filed as cell-based. In short, it runs like this:
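Murine J774 macrophages were stimulated for 24 h with E. coli LPS (10 µg/mL) to induce COX-2, with or without compound (0.001–10 µM). Supernatant PGE2 was measured by RIA as % inhibition of production versus control; triplicate wells, mean of three experiments, IC50 from a sigmoidal variable-slope fit.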

The species named for another series is Mus musculus. The series is described as follows: Selectivity ratio of IC50 for mouse COX-1 to IC50 for mouse COX-2. In short, it runs like this: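 In J774 cells, the ratio was taken as COX-1 IC50 over COX-2 IC50. COX-1 activity: 15 min compound pretreatment, then 30 min with 15 µM arachidonic acid. COX-2 activity: 24 h LPS (10 µg/mL) induction with compound. PGE2 was measured by RIA in both; IC50 values came from sigmoidal fits of three experiments.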

Active and inactive are the calls of the source. The calls are words filed in the database; no cut-off is given here. Where only a bound is given, the exact number is not on record here.

A word on the IC50: it is the concentration at which inhibition is half-maximal. For `Cc1c(CCOCCF)cc(-c2ccc(S(C)(=O)=O)cc2)n1-c1cccc(F)c1`, the Activity result was “Non-toxic” with HaCaT [1] and “Dose-dependent effect” with HaCaT [2]. For the same molecule, the result in the series on HaCaT [3] and in the series with HaCaT [4] was Active. In the series with HaCaT [5], the outcome was inactive. Moreover, the IC50 in series [6] was over 100 µM; in series [7] it was 0.14 µM. Besides, the Ratio IC50 in the series filed under Mus musculus is over 714.

Turning to `CCCOCCc1cc(-c2ccc(S(C)(=O)=O)cc2)n(-c2ccc(F)c(F)c2)c1C`, the Activity result in the series on HaCaT [1] is “Non-toxic”; in the series on HaCaT [2] it was “Dose-dependent effect”. Moreover, the result in the series with HaCaT [3] and in the series on HaCaT [4] was Active. In addition, the result in the series with HaCaT [5] was inactive. The IC50 was over 100 µM in series [6] and 0.018 µM in series [7]. Further, in the series filed under Mus musculus, the Ratio IC50 was over 5560.

`Cc1c(CCOCCCF)cc(-c2ccc(S(C)(=O)=O)cc2)n1-c1ccc(F)c(F)c1`: the values for the Activity entry with HaCaT [1] and in the series on HaCaT [2] were “Non-toxic” and “Dose-dependent effect”, respectively. For the same molecule, the result in the series on HaCaT [3] and in the series with HaCaT [4] was Active. In addition, in the series with HaCaT [5], the result was inactive. For the same molecule, the IC50 in series [6] was over 100 µM; in series [7], 0.019 µM. Moreover, the Ratio IC50 in the series listed under Mus musculus is over 5260.

For the molecule `CCCOCCc1cc(-c2ccc(S(C)(=O)=O)cc2)n(-c2cccc(F)c2)c1C`, in the series on HaCaT [1], the Activity result is recorded as “Non-toxic”. In addition, the outcome in the series on HaCaT [2], in the series with HaCaT [3], in the series on HaCaT [4] and in the series with HaCaT [5] was inactive. Besides, the IC50 in series [6] is over 100 µM; in series [7], 0.013 µM. For the same molecule, in the series listed under Mus musculus, the Ratio IC50 was over 7690.

Regarding `Cc1c(CCOCCF)cc(-c2ccc(S(C)(=O)=O)cc2)n1-c1ccc(F)cc1`, the Activity result was “Non-toxic” in the series with HaCaT [1] and “Dose-dependent effect” in the series on HaCaT [2]. Also, the outcome with HaCaT [3] and in the series with HaCaT [4] was Active. Moreover, the outcome in the series with HaCaT [5] was inactive. For the same molecule, the IC50 in series [6] is over 100 µM; in series [7] it was 0.013 µM. The Ratio IC50 in the series listed under Mus musculus was over 7690.

With `Cc1c(CCOCCF)cc(-c2ccc(S(C)(=O)=O)cc2)n1-c1ccc(F)c(F)c1`, the Activity entry is “Non-toxic” in the series on HaCaT [1] and “Dose-dependent effect” in the series on HaCaT [2]. The result in the series with HaCaT [3] and in the series on HaCaT [4] was Active. Moreover, the result in the series on HaCaT [5] was inactive. In addition, the results for the concentration for half-maximal inhibition (IC50) in series [6] and in series [7] were over 100 µM and 0.029 µM, respectively. In addition, in the series filed under Mus musculus, the Ratio IC50 is over 3450.

In the case of `Cc1c(CCOCCCF)cc(-c2ccc(S(C)(=O)=O)cc2)n1-c1cccc(F)c1`, in the series with HaCaT [1], the Activity entry is reported as “Non-toxic”. The outcome in the series with HaCaT [2], in the series on HaCaT [3], with HaCaT [4] and in the series on HaCaT [5] was inactive. The IC50 in series [6] is over 100 µM; in series [7], 0.135 µM. Besides, the Ratio IC50 in the series listed under Mus musculus was over 2860.
